Values after ≈ are worked out from the molar mass of the structure shown. Active and inactive are the calls of the source. The calls are words filed in the database; no cut-off is given here.
Legend:
[1] = system: Staphylococcus aureus; test: Antibacterial activity against clinical isolates of Staphylococcus aureus DM4001R after 24 hrs by […]; type: functional
[2] = system: Staphylococcus aureus; test: Antibacterial activity against clinical isolates of methicillin-resistant Staphylococcus aureus DM9808R after 24 hrs by […]; type: functional
[3] = system: Staphylococcus aureus; test: Antibacterial activity against clinical isolates of methicillin-resistant Staphylococcus aureus DM21455 after 24 hrs by […]; type: functional; settings: DM21455, 24 h
[4] = system: Bacillus cereus; test: Antibacterial activity against clinical isolates of Bacillus cereus ATCC 11778 after 24 hrs by […]; type: functional; settings: ATCC 11778, 24 h
[5] = Hemolytic activity against New Zealand white rabbit RBC after 1 hr by microplate reader analysis; type: ADME, cell-based, Oryctolagus cuniculus, Erythrocyte; settings: rabbit red blood cells
Method in brief: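 Rabbit RBCs spun from serum at 3,000 rpm for 10 min and washed twice in PBS. Mixed with compound in DMF at 4% v/v RBCs, 1 h at 37 °C. After centrifugation, hemoglobin in the supernatant read at 576 nm. 2% Triton X-100 was the positive control and 1% DMF the negative control.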

[6] = Selectivity index, ratio of HC50 for hemolytic activity against New Zealand white rabbit RBC to MIC for clinical isolates of Staphylococcus aureus DM4001
[7] = system: Staphylococcus aureus; test: Induction of membrane permeabilization in clinical isolates of Staphylococcus aureus DM4001 at MIC by SYTOX green uptake assay; type: functional
Method in brief: (§1)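 Exponential-phase cells washed twice in 20 mM PBS pH 7 and adjusted to OD620 0.09. Given 3 µM SYTOX Green and kept in the dark until fluorescence was stable, then compound added. Fluorescence followed in a stirred cuvette at ex 504/em 523 nm. Melittin 10 µg/mL was the positive control. Run at least twice; one run reported.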

[8] = system: Staphylococcus aureus; test: Induction of membrane permeabilization in clinical isolates of Staphylococcus aureus DM4001 assessed as ATP leakage at MIC incubated for 10 mins by firefly luciferase based luminometry analysis; type: functional
Method in brief: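 Exponential-phase cells washed twice in 20 mM PBS pH 7 and set to OD620 0.3. Exposed 10 min at 37 °C, then spun at 4000 rpm for 5 min. Supernatant mixed with luciferase reagent (1 mM DTT, 0.5 mM D-luciferin, 1.25 µg/mL firefly luciferase). Luminescence read over 30 cycles.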

[9] = system: Staphylococcus aureus; test: Induction of membrane permeabilization in clinical isolates of Staphylococcus aureus DM4001 at 10 uM measured for 200 sec by SYTOX green influx assay; type: functional, organism-based; method in brief: as §1
[10] = system: Staphylococcus aureus; test: Induction of membrane disruption in clinical isolates of Staphylococcus aureus DM4001 assessed as membrane integrity incubated for 10 mins by live/dead baclight bacterial viability assay relative to control; type: functional; design: concentration or dose not given beside the values
Method in brief: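 Exponential-phase cells washed in 0.9% saline, OD670 0.3, exposed to compound 10 min at room temperature. Pelleted, resuspended, then stained with SYTO 9 (10 µM) plus propidium iodide (60 µM) 15 min dark. Excitation 485 nm, emission 500–700 nm; green/red ratio converted to % damage using standards of 0–100% isopropanol-killed cells.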

[11] = Membrane permeabilization activity assessed as release of calcein from DOPE/DOPG large unilamellar vesicles at 0.125 to 0.5 compound:lipid ratio incubated for 30 mins by fluorescence assay; type: ADME; settings: 0.5 h
Method in brief: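 Freeze-thawed, extruded, then gel-filtered. Final lipid 50 µM with compound added from DMF (<0.2%). Fluorescence at ex 490/em 520 nm over 30 min; 0.1% Triton X-100 defined 100% lysis.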

| Structure (SMILES) | MIC [1] [µg/mL] | MIC [2] [µg/mL] | MIC [3] [µg/mL] | MIC [4] [µg/mL] | HC50 at 1 h [5] [µg/mL] | Selectivity ratio [6] | Activity [7] [cps] | Activity [8] [µM] | Activity [9] | Activity [10] [%] | Activity [11] [%] |
| --- | --- | --- | --- | --- | --- | --- | --- | --- | --- | --- | --- |
| CCN(C)CCCCOc1cc2oc3cc(OCCCCN(C)CC)c(OC)c(CC=C(C)C)c3c(=O)c2c(O)c1CC=C(C)C | 1.56 (≈ 2.45 µM) | 6.25 (≈ 9.81 µM) | 1.56 (≈ 2.45 µM) | 6.25 (≈ 9.81 µM) | 25.1 | 16.1 | 12456 | 1.734 | – | – | – |
| CCN(CC)CCCCCCOc1cc2oc3cc(OCCCCCCN(CC)CC)c(OC)c(CC=C(C)C)c3c(=O)c2c(O)c1CC=C(C)C | 1.56 (≈ 2.16 µM) | 3.12 (≈ 4.33 µM) | 1.56 (≈ 2.16 µM) | 3.12 (≈ 4.33 µM) | – | 17 | – | – | Active | 45.1 | – |
| CCCN(C)CCCCOc1cc2oc3cc(OCCCCN(C)CCC)c(OC)c(CC=C(C)C)c3c(=O)c2c(O)c1CC=C(C)C | 25 (≈ 37.6 µM) | 25 (≈ 37.6 µM) | 12.5 (≈ 18.8 µM) | 12.5 (≈ 18.8 µM) | 32.6 | 1.3 | 87537 | 3.945 | – | – | – |
| CCN(CC)CCCCCCCCCCOc1cc2oc3cc(OCCCCCCCCCCN(CC)CC)c(OC)c(CC=C(C)C)c3c(=O)c2c(O)c1CC=C(C)C | > 50 | > 50 | > 50 | > 50 | 200 | – | – | – | inactive | 100 | > 70 |
| COc1c(OCCCCN2CCN(CCN(C)C)CC2)cc2oc3cc(OCCCCN4CCN(CCN(C)C)CC4)c(CC=C(C)C)c(O)c3c(=O)c2c1CC=C(C)C | 6.25 (≈ 7.5 µM) | 3.12 (≈ 3.75 µM) | 3.12 (≈ 3.75 µM) | 6.25 (≈ 7.5 µM) | 35.9 | 5.7 | 5850 | 2.975 | – | – | – |
| COc1c(OCCCCN2CCNCC2)cc2oc3cc(OCCCCN4CCNCC4)c(CC=C(C)C)c(O)c3c(=O)c2c1CC=C(C)C | 6.25 (≈ 9.05 µM) | 6.25 (≈ 9.05 µM) | 12.5 (≈ 18.1 µM) | 12.5 (≈ 18.1 µM) | 72.1 | 11.5 | 24629 | 3.154 | – | – | – |
| CCCN(CC)CCCCOc1cc2oc3cc(OCCCCN(CC)CCC)c(OC)c(CC=C(C)C)c3c(=O)c2c(O)c1CC=C(C)C | 6.25 (≈ 9.02 µM) | 6.25 (≈ 9.02 µM) | 12.5 (≈ 18 µM) | 25 (≈ 36.1 µM) | 63.3 | 5.1 | 82176 | 12.736 | – | – | – |
| CCN(CCCCOc1cc2oc3cc(OCCCCN(CC)C(C)C)c(OC)c(CC=C(C)C)c3c(=O)c2c(O)c1CC=C(C)C)C(C)C | 25 (≈ 36.1 µM) | 12.5 (≈ 18 µM) | 25 (≈ 36.1 µM) | 12.5 (≈ 18 µM) | 54.6 | 2.2 | 97824 | 5.407 | – | – | – |
| CCN(CC)CCCCCCCCOc1cc2oc3cc(OCCCCCCCCN(CC)CC)c(OC)c(CC=C(C)C)c3c(=O)c2c(O)c1CC=C(C)C | > 50 | > 50 | > 50 | > 50 | 53.1 | – | – | – | Active | 95.5 | > 70 |
| CCCCN(C)CCCCOc1cc2oc3cc(OCCCCN(C)CCCC)c(OC)c(CC=C(C)C)c3c(=O)c2c(O)c1CC=C(C)C | 50 (≈ 72.2 µM) | 50 (≈ 72.2 µM) | 25 (≈ 36.1 µM) | 25 (≈ 36.1 µM) | 60.5 | 1.2 | 114095 | 8.862 | – | – | – |
| CCN(CC)CCCOc1cc2oc3cc(OCCCN(CC)CC)c(OC)c(CC=C(C)C)c3c(=O)c2c(O)c1CC=C(C)C | 0.78 (≈ 1.22 µM) | 0.78 (≈ 1.22 µM) | 0.39 (≈ 0.612 µM) | 6.25 (≈ 9.81 µM) | – | 20.9 | – | – | Active | 46.2 | – |
| CCN(CC)CCOc1cc2oc3cc(OCCN(CC)CC)c(OC)c(CC=C(C)C)c3c(=O)c2c(O)c1CC=C(C)C | > 50 | > 50 | > 50 | > 50 | > 200 | – | – | – | Active | 64.1 | – |
| CCCCCN(C)CCCCOc1cc2oc3cc(OCCCCN(C)CCCCC)c(OC)c(CC=C(C)C)c3c(=O)c2c(O)c1CC=C(C)C | 25 (≈ 34.7 µM) | 25 (≈ 34.7 µM) | 25 (≈ 34.7 µM) | 12.5 (≈ 17.3 µM) | > 200 | > 8 | 47166 | 8.949 | – | – | – |
| CCN(CC)CCCCCOc1cc2oc3cc(OCCCCCN(CC)CC)c(OC)c(CC=C(C)C)c3c(=O)c2c(O)c1CC=C(C)C | 1.56 (≈ 2.25 µM) | 1.56 (≈ 2.25 µM) | 0.78 (≈ 1.13 µM) | 6.25 (≈ 9.02 µM) | – | 9 | – | – | Active | 43 | – |
| COc1c(OCCCCNC(=N)N)cc2oc3cc(OCCCCNC(=N)N)c(CC=C(C)C)c(O)c3c(=O)c2c1CC=C(C)C | 3.12 (≈ 4.91 µM) | 6.25 (≈ 9.81 µM) | 6.25 (≈ 9.81 µM) | 6.25 (≈ 9.81 µM) | 64.1 | 20.5 | 68378 | 2.237 | – | – | – |
| CCCCN(CC)CCCCOc1cc2oc3cc(OCCCCN(CC)CCCC)c(OC)c(CC=C(C)C)c3c(=O)c2c(O)c1CC=C(C)C | 12.5 (≈ 17.3 µM) | 6.25 (≈ 8.67 µM) | 25 (≈ 34.7 µM) | 25 (≈ 34.7 µM) | > 200 | > 16 | 64790 | 12.48 | – | – | – |
| COc1c(OCCCCN2CCC(O)CC2)cc2oc3cc(OCCCCN4CCC(O)CC4)c(CC=C(C)C)c(O)c3c(=O)c2c1CC=C(C)C | 6.25 (≈ 8.67 µM) | 3.12 (≈ 4.33 µM) | 12.5 (≈ 17.3 µM) | 6.25 (≈ 8.67 µM) | 36 | 5.8 | 50250 | 5.938 | – | – | – |
